Assay results pooled from the literature.
Protocols differ between the studies behind these lines.
Mode: inhibitor
PARP2: Poly [ADP-ribose] polymerase 2 (PARP2, Homo sapiens, UniProt Q9UGN5)
CDK2: Cyclin-dependent kinase 2 (CDK2, Homo sapiens, UniProt P24941)

The IC50 of `O=c1[nH]c2c(nnn2Cc2ccc(C(F)(F)F)cc2)c2ccc(F)cc12` is reported as greater than 10000 nM (PARP2; enzyme activity).
For `Cc1n[nH]c2ccc3nc(-c4ccc(C(=O)NCCN(C)C)cc4)c4c(c3c12)CCC(F)(F)C4`, the IC50 was 594 nM (CDK2; enzyme activity).
`CC(=O)N1C(=O)NC(C)=C(C(=O)OCc2ccccc2)C1c1cccc([N+](=O)[O-])c1` (racemic) has an IC50 of 2600 nM (Voltage-dependent L-type calcium channel subunit alpha-1C (Cacna1c, Rattus norvegicus, UniProt P22002); ion current, patch clamp).
`NC/C(=C\F)COc1cccc(Cn2c(=S)[nH]c(=O)c3[nH]cnc32)c1` has an IC50 of greater than 100000 nM (Sodium channel protein type 5 subunit alpha (SCN5A, Homo sapiens, UniProt Q14524); ion current).
The IC50 of `CCc1ccc(Cn2nnc3c4ccc(F)cc4c(=O)[nH]c32)cc1` is reported as greater than 10000 nM (PARP2; enzyme activity, fluorescence).
`Cc1n[nH]c2ccc3nc(-c4ccc(C(=O)NCCN(C)C)cc4F)c4c(c3c12)CCCC4` has an IC50 of 80 nM (CDK2; enzyme activity).
The IC50 of `Cn1cc(C2=C(c3cn(CCCSC(=N)N)c4ccccc34)C(=O)NC2=O)c2ccccc21` is reported as 54.4 nM (Mitogen-activated protein kinase kinase kinase kinase 1 (MAP4K1, Homo sapiens, UniProt Q92918); enzyme activity).
`Cc1n[nH]c2ccc3nc(-c4ccc(C(=O)NCCN5CCCC5)cc4)c4c(c3c12)CCCC4` gave an IC50 of 310 nM (CDK2; enzyme activity).
`Cc1cccc(Cn2nnc3c4ccc(F)cc4c(=O)[nH]c32)c1` has an IC50 of greater than 10000 nM (PARP2; enzyme activity).
`CN(C)CCNC(=O)c1ccc(-c2nc3ccc4[nH]ncc4c3c3c2CC(C)(C)CC3)cc1` gave an IC50 of 145 nM (CDK2; enzyme activity).
`O=c1[nH]c2c(nnn2Cc2ccccc2)c2ccc(F)cc12` has an IC50 of greater than 10000 nM (PARP2; enzyme activity).
`CCNc1ccc(C(N)=O)cn1` gave an IC50 of greater than 31600 nM (Nicotinamide N-methyltransferase (NNMT, Homo sapiens, UniProt P40261); enzyme activity in cells).
